Source: ChEMBL document CHEMBL3045051 (Med Chem Res, 2011)
Active and inactive are the calls of the source. The rule behind the calls is not given here.

What was measured:
[1] = Antioxidant activity assessed as inhibition of AAPH-induced lipid peroxidation at 1 X 10^-5 M; type: functional
Punta Toro virus = assay: Antiviral activity against Punta Toro virus infected Hela cells assessed as inhibition of virus-induced cytopathicity; type: functional, organism-based
Influenza A virus = assay: Antiviral activity against Unidentified Influenza A virus (H1N2) infected MDCK cells assessed as inhibition of virus-induced cytopathicity; type: functional, organism-based
Coxsackievirus B4 [2] = assay: Antiviral activity against Human coxsackievirus B4 infected VERO cells assessed as inhibition of virus-induced cytopathicity; type: functional, organism-based
In short: (§1)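 Confluent monolayers (feline kidney Crandell, Vero, HEL or HeLa, as named for each virus) were infected with 100 CCID50 of virus and allowed to adsorb for 1 h. Unbound virus was then removed, and cultures were incubated with test compound in serial dilutions (200, 40, 8 … µM). Cytopathicity was scored once untreated infected controls reached complete cytopathic effect.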

[3] = test system: Radical scavenging activity; assay: Antioxidant activity assessed as DPPH radical scavenging activity at 1 X 10^-4 M after 60 min; type: functional
In short: (§2)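 Test compound was mixed with DPPH (0.05 and 0.1 mM) in ethanol. Absorbance at 517 nm was read after 20 and 60 min and compared with the NDGA standard, with ethanol as control. Each experiment was run at least in triplicate, and the SD of absorbance was <10% of the mean.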

[4] = test system: Radical scavenging activity; assay: Antioxidant activity assessed as DPPH radical scavenging activity at 1 X 10^-4 M after 20 min; type: functional; in short: as §2
Sindbis virus = assay: Antiviral activity against Sindbis virus infected Hela cells assessed as inhibition of virus-induced cytopathicity; type: functional, organism-based
[5] = test system: Respiratory syncytial virus; assay: Antiviral activity against Respiratory syncytial virus infected human HeLa cells assessed as inhibition of virus-induced cytopathicity; type: functional, organism-based; in short: as §1
Human respirovirus 3 = assay: Antiviral activity against Human parainfluenza virus 3 infected Vero cells assessed as inhibition of virus-induced cytopathicity; type: functional, organism-based; in short: as §1
[6] = target: T1, Seed linoleate 13S-lipoxygenase-1 (Glycine max) (UniProt P08170); assay: Inhibition of Glycine max (soybean) lipoxygenase using sodium linoleate as substrate at 1 X 10^-4
T1 sequence (whole entry): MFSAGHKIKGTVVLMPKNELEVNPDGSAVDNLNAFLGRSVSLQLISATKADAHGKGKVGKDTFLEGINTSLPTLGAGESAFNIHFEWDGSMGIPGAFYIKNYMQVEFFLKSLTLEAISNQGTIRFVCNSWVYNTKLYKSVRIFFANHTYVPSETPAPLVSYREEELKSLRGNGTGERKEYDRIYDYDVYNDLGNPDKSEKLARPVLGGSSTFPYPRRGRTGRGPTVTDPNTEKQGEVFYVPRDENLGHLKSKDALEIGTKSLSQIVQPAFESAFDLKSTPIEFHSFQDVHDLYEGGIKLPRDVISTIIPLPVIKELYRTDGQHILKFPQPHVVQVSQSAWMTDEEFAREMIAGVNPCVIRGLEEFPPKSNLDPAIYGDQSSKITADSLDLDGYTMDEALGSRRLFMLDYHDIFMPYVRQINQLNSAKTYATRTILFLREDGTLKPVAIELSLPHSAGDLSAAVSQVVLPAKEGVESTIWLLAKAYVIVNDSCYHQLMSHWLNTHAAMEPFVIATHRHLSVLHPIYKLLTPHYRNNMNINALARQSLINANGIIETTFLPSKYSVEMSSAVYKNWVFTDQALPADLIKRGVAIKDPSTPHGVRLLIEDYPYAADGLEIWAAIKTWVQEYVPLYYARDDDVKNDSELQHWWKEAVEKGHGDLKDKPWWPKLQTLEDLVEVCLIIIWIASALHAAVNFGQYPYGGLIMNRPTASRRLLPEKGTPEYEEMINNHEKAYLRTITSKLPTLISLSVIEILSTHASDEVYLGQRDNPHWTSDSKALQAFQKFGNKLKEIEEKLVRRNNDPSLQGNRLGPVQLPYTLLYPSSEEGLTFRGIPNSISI

Feline coronavirus = assay: Antiviral activity against Feline coronavirus infected feline kidney crandell cells assessed as inhibition of virus-induced cytopathicity; type: functional, organism-based; in short: as §1
[7] = test system: Vesicular stomatitis virus; assay: Antiviral activity against Vesicular stomatitis virus infected Hela cells assessed as inhibition of virus-induced cytopathicity; type: functional, organism-based
Coxsackievirus B4 [8] = assay: Antiviral activity against Human coxsackievirus B4 infected human HeLa cells assessed as inhibition of virus-induced cytopathicity; type: functional, organism-based; in short: as §1
Human alphaherpesvirus 1 = assay: Antiviral activity against […] 1 KOS infected in human HEL cells assessed as inhibition of virus-induced cytopathicity; type: functional, organism-based; in short: as §1
[9] = Antioxidant activity assessed as inhibition of AAPH-induced lipid peroxidation at 1 X 10^-4 M; type: functional
[10] = test system: Mammalian orthoreovirus 1; assay: Antiviral activity against Mammalian orthoreovirus 1 infected VERO cells assessed as inhibition of virus-induced cytopathicity; type: functional, organism-based; in short: as §1
Vaccinia virus = assay: Antiviral activity against Vaccinia virus infected human HEL cells assessed as inhibition of virus-induced cytopathicity; type: functional, organism-based; conditions: Orthopoxvirus vaccinia
[11] = target: T2, Seed linoleate 13S-lipoxygenase-1 (Glycine max, UniProt P08170); assay: Inhibition of Glycine max (soybean) lipoxygenase using sodium linoleate as substrate
T2 sequence (P08170 whole entry): T1 sequence (whole entry)

[12] = test system: Radical scavenging activity; assay: Antioxidant activity assessed as DPPH radical scavenging activity at 5 X 10^-5 M after 20 min; type: functional; in short: as §2
Human alphaherpesvirus 2 = assay: Antiviral activity against Human herpesvirus 2 strain G infected human HEL cells assessed as inhibition of virus-induced cytopathicity; type: functional, organism-based; in short: as §1
[13] = test system: Vesicular stomatitis virus; assay: Antiviral activity against Vesicular stomatitis virus infected HEL cells assessed as inhibition of virus-induced cytopathicity; type: functional, organism-based
[14] = test system: Radical scavenging activity; assay: Antioxidant activity assessed as DPPH radical scavenging activity at 5 X 10^-5 M after 60 min; type: functional; in short: as §2

Row | SMILES | inhibition [1] | Activity (Punta Toro virus) | Activity (Influenza A virus) | Activity (Influenza A virus; H1N1) | Activity (Coxsackievirus B4 [2]) | inhibition [3] [%] | inhibition [4] | Activity (Sindbis virus) | Activity [5] | Activity (Human respirovirus 3) | Activity (Feline coronavirus) | Activity (Coxsackievirus B4 [8]) | Activity (Human alphaherpesvirus 1) | Activity [10] | Activity (Vaccinia virus) | IC50 [11] [µM] | inhibition [12] [%] | Activity (Human alphaherpesvirus 2) | Activity [13] | inhibition [14] [%] | also measured
1 | CC(C(=O)NCC1CCCCC1)c1cccc(C(OC(=O)NCC2CCCCC2)c2ccccc2)c1 (configuration not stated) | 1.4% | inactive | inactive | inactive | inactive | 5.2 | 1.6% | inactive | inactive | inactive | inactive | inactive | inactive | inactive | inactive | 95 | 1.7 | inactive | inactive | 3.1 | inhibition [6]: 56.6%; Activity [7]: inactive; inhibition [9]: 99.5%
2 | CC(C(=O)n1nnc2ccccc21)c1cccc(C(OC(=O)n2nnc3ccccc32)c2ccccc2)c1 (configuration not stated) | 15% | inactive | inactive | inactive | inactive | 5.4 | 2.5% | inactive | inactive | inactive | inactive | inactive | inactive | inactive | inactive | 21 | 2.9 | inactive | inactive | 3.7 | inhibition [6]: 95%; Activity [7]: inactive; inhibition [9]: 98%
3 | CC(C(=O)O)c1cccc(C(=O)c2ccccc2)c1 (configuration not stated) [KETOPROFEN] | – | inactive | inactive | inactive | inactive | 7.2 | 8.1% | inactive | inactive | inactive | inactive | inactive | inactive | inactive | inactive | 130 | 6.4 | inactive | inactive | 3.1 | Activity [7]: inactive
4 | CC(C(=O)NC1CCCC1)c1cccc(C(OC(=O)NC2CCCC2)c2ccccc2)c1 (configuration not stated) | inactive | inactive | inactive | inactive | inactive | 2.3 | inactive | inactive | inactive | inactive | inactive | inactive | inactive | inactive | inactive | 86 | 3.2 | inactive | inactive | 2.8 | inhibition [6]: 69.6%; Activity [7]: inactive; inhibition [9]: 95.2%
5 | CC(C(=O)NCc1ccccc1)c1cccc(C(OC(=O)NCc2ccccc2)c2ccccc2)c1 (configuration not stated) | inactive | – | inactive | inactive | inactive | 2.4 | inactive | – | inactive | inactive | inactive | inactive | inactive | inactive | inactive | 32 | 4.2 | inactive | inactive | 5.3 | EC50 (Punta Toro virus): 11 µM; EC50 (Sindbis virus): 11 µM; inhibition [6]: 83.8%; EC50 [7]: 3 µM; inhibition [9]: 98.4%
